Source: ChEMBL document CHEMBL3351392, “Synthesis, in vitro and in vivo studies, and molecular modeling of N-alkylated dextromethorphan derivatives as non-competitive inhibitors of α3β4 nicotinic acetylcholine receptor” (Bioorg Med Chem, 2014)
The source made the active and inactive calls. No cut-off for these calls is given here.

Tests used:
[1] = molecular target: Neuronal acetylcholine receptor; alpha3/beta4 (Rattus norvegicus, UniProt P04757+P12392); assay: Non-competitive inhibition of rat alpha3beta4 nAChR expressed in KX cells assessed as reduction in current by whole-cell patch clamp assay; format: cell-based
Method in brief: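 KXα3β4R2 cells (rat α3β4) grown in MEM with 10% FBS and 0.7 mg/ml geneticin at 37 °C, 5% CO2, and harvested at 70% confluence. Whole-cell clamp at […] holding potential in HEPES pH 7.4 bath (120 mM NaCl, 3.1 mM KCl, 2 mM CaCl2, 5 mM glucose) at room temperature. Pipette solution: CsCl, ATP, EGTA, pH 7.2. Agents were applied from 0.1 nM upward with 100 µM (S)-nicotine; IC50 taken from current decrease relative to nicotine alone (100%).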

[2] = system: Rattus norvegicus; assay: Toxicity in Wistar rat assessed as inhibition of conditioned place preference at 1/20 to 1/10 LD50, ip in absence of nicotine preconditioning; format: organism-based; settings: in vivo
[3] = system: Rattus norvegicus; assay: Effect on basal locomotor activity in Wistar rat at 1/20 to 1/10 LD50, ip; format: ADME, organism-based; settings: in vivo
[4] = system: Rattus norvegicus; assay: Behavioral effect in Wistar rat assessed as inhibition of nicotine-induced conditioned place preference at 1/20 LD50, ip administered during post-conditioning test phase on day 5 of nicotine treatment; format: functional, organism-based
Method in brief: (§1)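 Male Wistar rats (250–300 g), on restricted chow and handled for 5 days. A 15-min baseline excluded rats with a side preference. On days 2–4, two 30-min sessions per day: vehicle in the morning, nicotine 0.175 mg/kg ip in the afternoon, each in opposite compartments. On day 5, agent given ip (5 ml/kg) 60 min before nicotine, then tested immediately. Score is post- minus pre-conditioning time in the drug-paired compartment; n = 7–14.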

[5] = system: Rattus norvegicus; assay: Behavioral effect in Wistar rat assessed as inhibition of nicotine-induced conditioned place preference at 10 mg/kg, ip administered during post-conditioning test phase on day 5 of nicotine treatment; format: functional, organism-based; parameters: dose 10 mg/kg; method in brief: as §1
[6] = system: Rattus norvegicus; assay: Toxicity in Wistar rat assessed as inhibition of conditioned place preference at 10 mg/kg, ip in absence of nicotine preconditioning; format: organism-based; parameters: dose 10 mg/kg, route intraperitoneal; settings: in vivo
[7] = system: Rattus norvegicus; assay: Effect on basal locomotor activity in Wistar rat at 5 mg/kg, ip; format: ADME, organism-based; parameters: dose 5 mg/kg, route intraperitoneal; settings: in vivo

Chain of Neuronal acetylcholine receptor; alpha3/beta4 (P04757 whole entry): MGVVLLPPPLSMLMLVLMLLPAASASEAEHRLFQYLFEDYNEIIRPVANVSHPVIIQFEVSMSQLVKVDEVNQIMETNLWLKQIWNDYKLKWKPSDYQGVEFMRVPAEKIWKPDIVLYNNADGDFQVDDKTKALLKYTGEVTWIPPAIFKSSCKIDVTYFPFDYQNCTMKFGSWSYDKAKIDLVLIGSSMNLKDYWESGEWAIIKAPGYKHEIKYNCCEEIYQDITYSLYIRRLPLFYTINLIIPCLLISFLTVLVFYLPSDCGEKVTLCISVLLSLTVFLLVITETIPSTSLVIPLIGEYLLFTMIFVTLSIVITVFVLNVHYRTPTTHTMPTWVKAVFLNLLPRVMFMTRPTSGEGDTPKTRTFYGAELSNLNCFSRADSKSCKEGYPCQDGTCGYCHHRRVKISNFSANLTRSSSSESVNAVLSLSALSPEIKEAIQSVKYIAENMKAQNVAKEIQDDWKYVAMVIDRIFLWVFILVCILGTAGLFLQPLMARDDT
Chain of Neuronal acetylcholine receptor; alpha3/beta4 (P12392 whole entry): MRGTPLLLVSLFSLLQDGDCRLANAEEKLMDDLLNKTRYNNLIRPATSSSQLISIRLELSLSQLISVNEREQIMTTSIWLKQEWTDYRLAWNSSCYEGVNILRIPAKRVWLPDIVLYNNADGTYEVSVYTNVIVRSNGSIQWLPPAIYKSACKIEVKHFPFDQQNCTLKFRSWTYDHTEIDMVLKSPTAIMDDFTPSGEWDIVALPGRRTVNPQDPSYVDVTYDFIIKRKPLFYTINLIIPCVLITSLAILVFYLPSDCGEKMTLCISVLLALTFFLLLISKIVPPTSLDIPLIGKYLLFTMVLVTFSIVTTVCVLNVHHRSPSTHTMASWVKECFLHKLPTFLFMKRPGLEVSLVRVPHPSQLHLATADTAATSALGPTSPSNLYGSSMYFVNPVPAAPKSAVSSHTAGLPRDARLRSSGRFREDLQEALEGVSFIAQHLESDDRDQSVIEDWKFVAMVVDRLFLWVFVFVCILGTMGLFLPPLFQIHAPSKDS

Row | SMILES | IC50 [1] | further results
1 | CCC(=O)CN1CC[C@@]23CCCC[C@@H]2[C@@H]1Cc1ccc(OC)cc13 | 2.5 µM | –
2 | COc1ccc2c(c1)[C@]13CCCC[C@@H]1[C@H](C2)N(CCCC#N)CC3 | 87 µM | –
3 | COc1ccc2c(c1)[C@]13CCCC[C@@H]1[C@H](C2)N(CC1OCCO1)CC3 | 1.95 µM | Activity [2]: Non-toxic; Activity [3]: Non-toxic
4 | COc1ccc2c(c1)[C@]13CCCC[C@@H]1[C@H](C2)N(CC1=NCCN1)CC3 | 6.61 µM | –
5 | COc1ccc2c(c1)[C@]13CCCC[C@@H]1[C@H](C2)N(CC#N)CC3 | 10.5 µM | inhibition [4]: Active; Activity [2]: Non-toxic; Activity [3]: Non-toxic
6 | COc1ccc2c(c1)[C@]13CCCC[C@@H]1[C@H](C2)N(CCC#N)CC3 | 176 µM | –
7 | COc1ccc2c(c1)[C@]13CCCC[C@@H]1[C@H](C2)N(C)CC3 [DEXTROMETHORPHAN] | 11.1 µM | inhibition [5]: Active; Activity [6]: Non-toxic; Activity [7]: Non-toxic
8 | COc1ccc2c(c1)[C@]13CCCC[C@@H]1[C@H](C2)N(CCC1OCCO1)CC3 | 7.14 µM | Activity [2]: Non-toxic; Activity [3]: Non-toxic
9 | COc1ccc2c(c1)[C@]13CCCC[C@@H]1[C@H](C2)NCC3 | 3.08 µM | –
10 | COc1ccc2c(c1)[C@]13CCCC[C@@H]1[C@H](C2)N(CC(N)=O)CC3 | 41.4 µM | –
11 | COc1ccc2c(c1)[C@]13CCCC[C@@H]1[C@H](C2)N(CCC(C)=O)CC3 | 2.57 µM | –
